Laboratory results as given in ChEMBL document CHEMBL1148636, “Novel analogues of degarelix incorporating hydroxy-, methoxy-, and pegylated-urea moieties at positions 3, 5, 6 and the N-terminus. Part III” (J Med Chem, 2006).
≈ marks a conversion by molar mass, not a printed value. Calls of active or inactive are those of the source. The calls are words filed in the database; no cut-off is given here. Numbered stars: 1 amine (or outer) side, 2 acyl side, 3 side chain; on linkers, the order of the positions; unused ones are H or OH. Square brackets hold non-standard residues; d marks the D form. Side chains are listed from the residue outwards. Peptide text beside a SMILES is read from it. * marks the point of attachment. dPhe(4-NHCONH2) = NC(=O)Nc1ccc(C[C@@H](N)C(=O)O)cc1; Dihydroorotyl(S) = O=C1C[C@@H](C(=O)*)NC(=O)N1; dPhe(4-Cl) = N[C@H](Cc1ccc(Cl)cc1)C(=O)O; Phe(4-NH2) = Nc1ccc(C[C@H](N)C(=O)O)cc1; d2Nal = N[C@H](Cc1ccc2ccccc2c1)C(=O)O; Lys(iPr) = CC(C)NCCCC[C@H](N)C(=O)O; NHCH2CH2OCH2CH2OEt = CCOCCOCCN*; d3Pal = N[C@H](Cc1cccnc1)C(=O)O; Methoxycarbamoyl = CONC(=O)*; CO = O=C([*:1])[*:2]

Experiments:
[1] = test system: Rattus norvegicus; assay: Antiovulatory activity in rat at 2 ug, sc; assay type: functional, organism-based
In short: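 Cycling rats (250-300 g) given peptide 2 μg in 200 μL saline or 5% DMSO in saline sc at noon on proestrus; scored as number of rats ovulating over total treated (8 per group).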

[2] = test system: Mast cell (Rattus norvegicus); assay: Histamine release in mast cells by ELISA
[3] = test system: Rattus norvegicus; assay: Inhibition of GnRH-induced LH secretion in Sprague-Dawley rat at 50 ug, sc for 120 hrs; assay type: functional
In short: (§1)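 Male rats castrated ten days earlier (≥5 per group) injected sc with 50 μg peptide in 50 μL 5% mannitol (0.6% DMSO in the stock); vehicle controls run alongside. Tail-tip blood taken pre-dose and at 3, 72, 96, 120, 144, 168 and sometimes 192 h; plasma LH by RIA, all samples of one experiment in the same assay; >80% inhibition scored.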

[4] = target: T1, Gonadotropin-releasing hormone receptor (Homo sapiens, UniProt P30968); assay: Antagonist activity at human GnRH receptor expressed in HEK293 cells as inhibition of GnRH-induced LH secretion by reporter gene assay; assay type: functional, cell-based
T1 sequence (P30968 whole entry): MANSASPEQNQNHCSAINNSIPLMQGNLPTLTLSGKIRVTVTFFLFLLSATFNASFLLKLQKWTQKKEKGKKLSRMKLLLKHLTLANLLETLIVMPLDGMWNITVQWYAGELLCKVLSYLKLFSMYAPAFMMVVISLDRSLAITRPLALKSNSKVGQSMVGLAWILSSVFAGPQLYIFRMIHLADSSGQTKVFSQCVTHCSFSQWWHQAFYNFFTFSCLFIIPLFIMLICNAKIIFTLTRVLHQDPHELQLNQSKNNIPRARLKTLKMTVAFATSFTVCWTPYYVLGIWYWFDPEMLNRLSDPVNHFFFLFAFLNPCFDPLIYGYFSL
In short: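 HEK293 cells stably expressing cloned human GnRH receptor plus luciferase reporter under LH alpha subunit promoter; plated 5 × 10^4 cells/well, overnight 37 °C. Compounds in 1% DMSO, 11 half-log concentrations in duplicate, 10 min preincubation, then GnRH 1 nM final, ≥5 h at 37 °C; luminescence read. Percent of control fitted to IC50; geometric mean of ≥2 independent experiments.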

[5] = test system: Rattus norvegicus; assay: Inhibition of GnRH-induced LH secretion in Sprague-Dawley rat at 50 ug, sc for 72 hrs; assay type: functional; in short: as §1

CC(=O)N[C@H](Cc1ccc2ccccc2c1)C(=O)N[C@H](Cc1ccc(Cl)cc1)C(=O)N[C@H](Cc1cccnc1)C(=O)N[C@@H](CO)C(=O)N[C@@H](Cc1ccc(NC(=O)[C@@H]2CC(=O)NC(=O)N2)cc1)C(=O)N[C@H](Cc1ccc(NC(N)=O)cc1)C(=O)N[C@@H](CC(C)C)C(=O)N[C@@H](CCCCNC(C)C)C(=O)N1CCC[C@H]1C(=O)N[C@H](C)C(N)=O [DEGARELIX] (Ac-[d2Nal][dPhe(4-Cl)][d3Pal]S[Phe(4-NH2)](Dihydroorotyl(S))[dPhe(4-NHCONH2)]L[Lys(iPr)]P[dA]-NH2)
Activity [1]: Active
EC50 [2]: > 1000 µg/mL
Inhibition [3]: >80%

CONC(=O)Nc1ccc(C[C@H](NC(=O)[C@H](CO)NC(=O)[C@@H](Cc2cccnc2)NC(=O)[C@@H](Cc2ccc(Cl)cc2)NC(=O)[C@@H](Cc2ccc3ccccc3c2)NC(C)=O)C(=O)N[C@H](Cc2ccc(NC(=O)NOC)cc2)C(=O)N[C@@H](CC(C)C)C(=O)N[C@@H](CCCCNC(C)C)C(=O)N2CCC[C@H]2C(=O)N[C@H](C)C(N)=O)cc1
Activity [1]: Active
IC50 [4]: 0.91 nM
EC50 [2]: 46 µg/mL (≈ 28.8 µM)

CCOCCOCCNC(=O)N[C@H](Cc1ccc2ccccc2c1)C(=O)N[C@H](Cc1ccc(Cl)cc1)C(=O)N[C@H](Cc1cccnc1)C(=O)N[C@@H](CO)C(=O)N[C@@H](Cc1ccc(NC(=O)NOC)cc1)C(=O)N[C@H](Cc1ccc(NC(N)=O)cc1)C(=O)N[C@@H](CC(C)C)C(=O)N[C@@H](CCCCNC(C)C)C(=O)N1CCC[C@H]1C(=O)N[C@H](C)C(N)=O
Activity [1]: Active
IC50 [4]: 2.98 nM
EC50 [2]: 50.6 µg/mL (≈ 30.1 µM)

CC(=O)Nc1ccc(C[C@H](NC(=O)[C@H](CO)NC(=O)[C@@H](Cc2cccnc2)NC(=O)[C@@H](Cc2ccc(Cl)cc2)NC(=O)[C@@H](Cc2ccc3ccccc3c2)NC(C)=O)C(=O)N[C@H](Cc2ccc(NC(C)=O)cc2)C(=O)N[C@@H](CC(C)C)C(=O)N[C@@H](CCCCNC(C)C)C(=O)N2CCC[C@H]2C(=O)N[C@H](C)C(N)=O)cc1 [ACYLINE]
Activity [1]: Active
EC50 [2]: 461 µg/mL (≈ 301 µM)

CCOCCOCCNC(=O)Nc1ccc(C[C@H](NC(=O)[C@H](CO)NC(=O)[C@@H](Cc2cccnc2)NC(=O)[C@@H](Cc2ccc(Cl)cc2)NC(=O)[C@@H](Cc2ccc3ccccc3c2)NC(=O)NCCOCCOCC)C(=O)N[C@H](Cc2ccc(NC(N)=O)cc2)C(=O)N[C@@H](CC(C)C)C(=O)N[C@@H](CCCCNC(C)C)C(=O)N2CCC[C@H]2C(=O)N[C@H](C)C(N)=O)cc1
Activity [1]: Active
IC50 [4]: 1.12 nM
EC50 [2]: > 1000 µg/mL

CONC(=O)Nc1ccc(C[C@H](NC(=O)[C@H](CO)NC(=O)[C@@H](Cc2cccnc2)NC(=O)[C@@H](Cc2ccc(Cl)cc2)NC(=O)[C@@H](Cc2ccc3ccccc3c2)NC(C)=O)C(=O)N[C@H](Cc2ccc(NC(N)=O)cc2)C(=O)N[C@@H](CC(C)C)C(=O)N[C@@H](CCCCNC(C)C)C(=O)N2CCC[C@H]2C(=O)N[C@H](C)C(N)=O)cc1 (Ac-[d2Nal][dPhe(4-Cl)][d3Pal]S[Phe(4-NH2)](Methoxycarbamoyl)[dPhe(4-NHCONH2)]L[Lys(iPr)]P[dA]-NH2)
Inhibition [5]: >80%
IC50 [4]: 0.6 nM

CONC(=O)Nc1ccc(C[C@@H](NC(=O)[C@H](Cc2ccc(NC(=O)NOC)cc2)N(C)C(=O)[C@H](CO)NC(=O)[C@@H](Cc2cccnc2)NC(=O)[C@@H](Cc2ccc(Cl)cc2)NC(=O)[C@@H](Cc2ccc3ccccc3c2)NC(C)=O)C(=O)N[C@@H](CC(C)C)C(=O)N[C@@H](CCCCNC(C)C)C(=O)N2CCC[C@H]2C(=O)N[C@H](C)C(N)=O)cc1
Activity [1]: Active
IC50 [4]: 0.7 nM
EC50 [2]: 43.1 µg/mL (≈ 26.8 µM)

CCOCCOCCNC(=O)Nc1ccc(C[C@H](NC(=O)[C@H](CO)NC(=O)[C@@H](Cc2cccnc2)NC(=O)[C@@H](Cc2ccc(Cl)cc2)NC(=O)[C@@H](Cc2ccc3ccccc3c2)NC(C)=O)C(=O)N[C@H](Cc2ccc(NC(N)=O)cc2)C(=O)N[C@@H](CC(C)C)C(=O)N[C@@H](CCCCNC(C)C)C(=O)N2CCC[C@H]2C(=O)N[C@H](C)C(N)=O)cc1 (Ac-[d2Nal][dPhe(4-Cl)][d3Pal]S[Phe(4-NH2)]([CO-NHCH2CH2OCH2CH2OEt])[dPhe(4-NHCONH2)]L[Lys(iPr)]P[dA]-NH2)
Activity [1]: Active
EC50 [2]: 910 µg/mL (≈ 551 µM)
